Source: ChEMBL document CHEMBL1158379, “Design, synthesis and hypolipidemic activity of novel 2-(m-tolyloxy) isobutyric acid derivatives” (2009)

How the values were obtained:
Type in all cases: functional
Rattus norvegicus [1] = test: Hypolipidemic activity in 14 days high cholesterol diet fed Wistar albino rat hyperlipidemic model assessed as increase in serum high density lipoprotein cholesterol level at 20 mg/kg, po administered on day 8 to 14
In short: (§1)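 Male Wistar rats (160–180 g), acclimatized one week, fed chow with 2% cholesterol and 1% cholic acid for 14 days. Oral dosing was 20 mg/kg in 0.5% CMC on days 8–14, with six rats per group. On day 14, after a 12 h fast, tail blood was drawn under ether. Serum was analysed by kit spectrophotometry. Results are % change versus vehicle-treated hyperlipidemic controls.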

Rattus norvegicus [2] = test: Ratio of serum LDL cholesterol to serum HDL cholesterol in 14 days high cholesterol diet fed Wistar albino rat at 20 mg/kg, po administered on day 8 to 14
Rattus norvegicus [3] = test: Hypolipidemic activity in 14 days high cholesterol diet fed Wistar albino rat hyperlipidemic model assessed as decrease in serum total cholesterol level at 20 mg/kg, po administered on day 8 to 14; parameters: scale not given: the % may be the effect or the level left; in short: as §1
Rattus norvegicus [4] = test: Hypolipidemic activity in 14 days high cholesterol diet fed Wistar albino rat hyperlipidemic model assessed as decrease in serum triglyceride level at 20 mg/kg, po administered on day 8 to 14; parameters: scale not given: the % may be the effect or the level left; in short: as §1
Rattus norvegicus [5] = test: Hypolipidemic activity in 14 days high cholesterol diet fed Wistar albino rat hyperlipidemic model assessed as decrease in serum low density lipoprotein cholesterol level at 20 mg/kg, po administered on day 8 to 14; parameters: scale not given: the % may be the effect or the level left
In short: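 HCD model in male Wistar rats (160–180 g) on chow plus 2% cholesterol and 1% cholic acid for 14 days. Oral dosing was 20 mg/kg in 0.5% carboxymethylcellulose from day 8 to 14, with groups of six. Rats were fasted 12 h on day 14, and tail blood was taken under mild ether anesthesia. Serum was separated by centrifugation at 3000 rpm for 10 min for lipoprotein cholesterol measurement.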

Homo sapiens [6] = organism: Homo sapiens; test: Reduction of plasma triglyceride level in human; parameters: scale not given: the % may be the effect or the level left
Homo sapiens [7] = organism: Homo sapiens; test: Increase of plasma HDL cholesterol level in human

Compound	Activity (Rattus norvegicus [1])	Ratio (Rattus norvegicus [2])	Activity (Rattus norvegicus [3])	Activity (Rattus norvegicus [4])	Activity (Rattus norvegicus [5])	Activity (Homo sapiens [6])	Activity (Homo sapiens [7])
CCNC(=S)NNC(=O)C(C)(C)Oc1cccc(C)c1	5.85%	6.08	-0.59%	5.44%	-1.16%	–	–
Cc1cccc(OC(C)(C)C(=O)N/N=C/c2ccccc2Cl)c1	14.6%	6	0%	-1.32%	2.6%	–	–
COc1ccc(NC(=O)C(C)(C)Oc2cccc(C)c2)cc1	15.28%	3.93	23.24%	25.79%	28.67%	–	–
Cc1cccc(OC(C)(C)C(=O)O)c1	10.68%	4.62	15.89%	17.98%	19.56%	–	–
Cc1cccc(OC(C)(C)C(=O)N/N=C/c2ccccc2)c1	18.47%	4.94	4.12%	2.54%	8.02%	–	–
CCOC(=O)c1ccc(NC(=O)C(C)(C)Oc2cccc(C)c2)cc1	15.04%	5.2	2.65%	0.43%	5.94%	–	–
Cc1cccc(OC(C)(C)C(=O)NCCc2ccccc2)c1	22.45%	4.09	12.95%	1.2%	21.21%	–	–
Cc1cccc(OC(C)(C)C(=O)N/N=C/c2ccc([N+](=O)[O-])cc2)c1	9.12%	5.71	0.29%	-0.84%	2.3%	–	–
C=CCNC(=S)NNC(=O)C(C)(C)Oc1cccc(C)c1	6.78%	6.02	-1.77%	-1.61%	-1%	–	–
COc1ccc(/C=N/NC(=O)C(C)(C)Oc2cccc(C)c2)cc1	15.8%	5.41	–	9.03%	-9.39%	–	–
CC(C)(Oc1ccc(CCNC(=O)c2ccc(Cl)cc2)cc1)C(=O)O [BEZAFIBRATE]	–	–	–	–	–	30%	5%
CCOC(=O)C(C)(C)Oc1ccc(Cl)cc1 [CLOFIBRATE]	–	–	–	–	–	30%	5%
CC(C)OC(=O)C(C)(C)Oc1ccc(C(=O)c2ccc(Cl)cc2)cc1 [FENOFIBRATE]	–	–	–	–	–	30%	5%
Cc1ccc(C)c(OCCCC(C)(C)C(=O)O)c1 [GEMFIBROZIL]	25.18%	4.81	4.68%	22.23%	5.35%	–	–
